Data from ChEMBL document CHEMBL4229342, “Synthesis of novel proxyphylline derivatives with dual Anti-Candida albicans and anticancer activity” (Eur J Med Chem, 2018).
Activity calls are given as the source filed them. The calls are words filed in the database; no cut-off is given here.

Legend:
Candida albicans [1] = test: Induction of apoptosis in Candida albicans ATCC 90028 planktonic forms assessed as effect on DNA content of necrotic cells at 4 to 16 ug/ml by ethidium bromide staining based gel electrophoresis and confocal laser scanning microscopy; assay type: functional, organism-based
Candida albicans [2] = test: Antifungal activity against Candida albicans ATCC 90028 infected in Galleria mellonella larvae infected with 20 uM compound pre-treated cell suspensions assessed as reduction in fungal cell nodules in dark for 144 hrs at 30 degC and measured every 24 hrs by hematoxylin and eosin staining-based light microscopic analysis; assay type: functional, organism-based
Candida albicans [3] = test: Induction of apoptosis in Candida albicans ATCC 90028 protoplast assessed as late apoptotic cells at 20 uM after 48 hrs Annexin V-FITC/propidium iodide staining based flow cytometric analysis (reference value: 0.3 +/- 0.30%); assay type: functional
Candida albicans [4] = test: Induction of chitinase release in Candida albicans ATCC 90028 assessed as p-nitrophenyl release from N-acetyl-beta-D-glucosaminide at 20 uM by chitinolytic activity assay; assay type: functional, organism-based
Candida albicans [5] = test: Induction of apoptosis in Candida albicans ATCC 90028 protoplast assessed as necrotic cells at 20 uM after 48 hrs Annexin V-FITC/propidium iodide staining based flow cytometric analysis (reference value: 0.33 +/- 0.20%); assay type: functional
Candida albicans [6] = test: Inhibition of biofilm formation of Candida albicans ATCC 90028 at 20 uM […] by XTT assay; assay type: functional
Candida albicans [7] = test: Disruption of cell wall in Candida albicans SC5314 assessed as decrease in chitin level after 18 hrs by calcofluor white staining-based flow cytometric analysis; assay type: functional, organism-based
Candida albicans [8] = test: Induction of apoptosis in Candida albicans ATCC 90028 protoplast assessed as early apoptotic cells at 20 uM after 48 hrs Annexin V-FITC/propidium iodide staining based flow cytometric analysis (reference value: 3.00 +/- 1.65%); assay type: functional
Candida albicans [9] = test: Induction of apoptosis in Candida albicans ATCC 90028 protoplast assessed as early apoptotic cells at 248 uM after 48 hrs Annexin V-FITC/propidium iodide staining based flow cytometric analysis (reference value: 3.00 +/- 1.65%); assay type: functional
Candida albicans [10] = test: Antibiofilm activity in Candida albicans ATCC 90028 assessed as beta-glucan uniform distribution at 248 uM after 18 hrs by Congo red staining-based confocal laser scanning microscopic analysis; assay type: functional, organism-based
In short: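 Mature C. albicans biofilm cells were stained with 2% Congo Red to detect β-glucan exposure. They were imaged by confocal laser scanning microscopy as fluorescence and fluorescence/DIC overlays. Treated biofilms were compared with untreated control biofilm.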

SMILES: CC(Cn1cnc2c1c(=O)n(C)c(=O)n2C)OCc1cn(CCCn2nc3c(Br)c(Br)c(Br)c(Br)c3n2)nn1 (stereo not given)
- Activity (Candida albicans [1]): inactive
- Activity (Candida albicans [2]): Active
- Activity (Candida albicans [3]): 0.22%
- Activity (Candida albicans [4]): inactive
- Activity (Candida albicans [5]): 93.94%
- inhibition at 20 µM (Candida albicans [6]): 47%
- Activity (Candida albicans [7]): Dose-dependent effect
- Activity (Candida albicans [8]): 2.87%

SMILES: CC(CN1c2ccccc2Sc2ccccc21)OC(=O)OC(C)Cn1cnc2c1c(=O)n(C)c(=O)n2C (stereo not given)
- Activity (Candida albicans [9]): 1.2%
- Activity (Candida albicans [10]): inactive
